Data from ChEMBL document CHEMBL4145607, “Tamarixetin Exhibits Anti-inflammatory Activity and Prevents Bacterial Sepsis by Increasing IL-10 Production” (J Nat Prod, 2018).
Calls of active or inactive are those of the source. No cut-off for these calls is given here.

Assays:
BMDC [1] = test: Increase in microRNA155 expression in LPS-induced C57BL/6 mouse BMDC at 25 uM pretreated for 30 mins followed by LPS-challenge measured after 6 hrs by qRT-PCR analysis; format: functional, cell-based
Method in brief: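 Total RNA was extracted from BMDCs with TRIzol and reverse transcribed. miR-146a, miR-155 and miR-187 were quantified by real-time qPCR with gene-specific primers.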

Mus musculus [2] = test: Antiinflammatory activity in Balb/c mouse model of LPS-induced endotoxemia assessed as increase in IL10 producing Tr1 population in splenocyte at 1 mg/kg, ip pretreated for 1 hr followed by LPS-challenge measured after 12 hrs by flow cytometric analysis; format: functional, organism-based
Mus musculus [3] = test: Antiseptic activity in Balb/c mouse model of Escherichia coli K1 infection-induced sepsis assessed as reduction in serum endotoxin level at 1 mg/kg, ip pretreated for 1 hr followed by Escherichia coli K1 infection measured after 12 hrs by chromogenic assay; format: functional, organism-based
Method in brief: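 BALB/c mice dosed i.p. 1 h before i.p. E. coli K1 (1 × 10^6 CFU per mouse), sera taken at 12 h. Serum diluted 10-fold in endotoxin-free PBS, LAL chromogenic end-point assay; background subtracted, quantified against E. coli endotoxin standard, reported as EU·mL−1.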

Mus musculus [4] = test: Antiinflammatory activity in Balb/c mouse model of LPS-induced endotoxemia assessed as increase in survival rate at 1 mg/kg, ip pretreated for 1 hr followed by LPS-challenge measured over 72 hrs relative to control; format: functional
Method in brief: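 Female-unspecified BALB/c mice given compound i.p. 1 h before i.p. LPS (20 mg·kg−1); survival followed over 72 h.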

BMDC [5] = test: Cytotoxicity against C57BL/6 mouse BMDC assessed as effect on cell viability up to 100 uM after 24 hrs by luminescence assay; format: cell-based
Method in brief: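 BMDCs came from C57BL/6 marrow cultured 7 days with 10 ng·mL−1 GM-CSF. Cells at 1 × 10^4 per well were incubated 24 h with 6.25–200 μM compound, with DMSO and H2O2 controls. Viability was read as ATP by luminescence. Means ± SEM.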

Mus musculus [6] = test: Antiseptic activity in Balb/c mouse model of Escherichia coli K1 infection-induced sepsis assessed as reduction in bacterial count in kidneys at 1 mg/kg, ip pretreated for 1 hr followed by Escherichia coli K1 infection measured after 12 hrs; format: functional, organism-based
Method in brief: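 Pretreatment was 1 mg·kg−1 i.p. 1 h before i.p. E. coli K1 (1 × 10^6 CFU per mouse) in BALB/c mice. At 12 h, lungs, liver and kidneys were homogenized in PBS and diluted 1:1000. 10 μL was plated on LB agar, incubated 24 h at 37 °C, and colonies counted.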

Mus musculus [7] = test: Antiseptic activity in Balb/c mouse model of Escherichia coli K1 infection-induced sepsis assessed as increase in serum IL10 level at 1 mg/kg, ip pretreated for 1 hr followed by Escherichia coli K1 infection measured after 2 hrs by ELISA; format: functional, organism-based
Method in brief: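 BALB/c mice received 1 mg·kg−1 i.p. 1 h before i.p. E. coli K1 RS218, 1 × 10^6 CFU per mouse. Serum was collected at 2 h, and TNF-α, IL-6 and IL-10 were quantified by sandwich ELISA. Means ± SEM.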

BMDC [8] = test: Inhibition of Escherichia coli DH5alpha infection-induced immune response in C57BL/6 mouse BMDC assessed as reduction in TNFalpha secretion at 25 uM pretreated for 30 mins followed by Escherichia coli DH5alpha infection for 6 hrs by ELISA; format: functional, cell-based
Method in brief: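 C57BL/6 BMDCs received 25 μM compound and E. coli DH5α, 3 × 10^6 CFU·mL−1. Schedules were: compound 30 min before a 6 h infection; co-addition for 6 h; or compound for 30, 60, 90 or 120 min plus 6 h infection. Supernatant TNF-α, IL-6, IL-10 and IL-12p70 were measured by ELISA. At least three experiments in triplicate.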

BMDC [9] = test: Inhibition of Escherichia coli K1 infection-induced immune response in C57BL/6 mouse BMDC assessed as reduction in TNFalpha secretion at 25 uM pretreated for 30 mins followed by Escherichia coli K1 infection for 6 hrs by ELISA; format: functional, cell-based
Method in brief: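 BMDCs from C57BL/6 mice were given 25 μM compound and E. coli K1, […]. Timing was: compound 30 min before a 6 h infection; cotreatment for 6 h; or compound for 30–120 min with 6 h infection. Supernatant cytokines (TNF-α, IL-6, IL-10, IL-12p70) were measured by ELISA. At least three experiments in triplicate.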

[10] = biological target: T1, Toll-like receptor 4 (Mus musculus) (UniProt Q9QUK6); test: Inhibition of LPS-induced TLR4 activation in C57BL/6 mouse BMDC assessed as reduction in ERK phosphorylation at 25 uM pretreated for 30 mins followed by LPS-challenge measured after 15 to 90 mins by Western blot analysis; format: cell-based
T1 sequence (whole entry): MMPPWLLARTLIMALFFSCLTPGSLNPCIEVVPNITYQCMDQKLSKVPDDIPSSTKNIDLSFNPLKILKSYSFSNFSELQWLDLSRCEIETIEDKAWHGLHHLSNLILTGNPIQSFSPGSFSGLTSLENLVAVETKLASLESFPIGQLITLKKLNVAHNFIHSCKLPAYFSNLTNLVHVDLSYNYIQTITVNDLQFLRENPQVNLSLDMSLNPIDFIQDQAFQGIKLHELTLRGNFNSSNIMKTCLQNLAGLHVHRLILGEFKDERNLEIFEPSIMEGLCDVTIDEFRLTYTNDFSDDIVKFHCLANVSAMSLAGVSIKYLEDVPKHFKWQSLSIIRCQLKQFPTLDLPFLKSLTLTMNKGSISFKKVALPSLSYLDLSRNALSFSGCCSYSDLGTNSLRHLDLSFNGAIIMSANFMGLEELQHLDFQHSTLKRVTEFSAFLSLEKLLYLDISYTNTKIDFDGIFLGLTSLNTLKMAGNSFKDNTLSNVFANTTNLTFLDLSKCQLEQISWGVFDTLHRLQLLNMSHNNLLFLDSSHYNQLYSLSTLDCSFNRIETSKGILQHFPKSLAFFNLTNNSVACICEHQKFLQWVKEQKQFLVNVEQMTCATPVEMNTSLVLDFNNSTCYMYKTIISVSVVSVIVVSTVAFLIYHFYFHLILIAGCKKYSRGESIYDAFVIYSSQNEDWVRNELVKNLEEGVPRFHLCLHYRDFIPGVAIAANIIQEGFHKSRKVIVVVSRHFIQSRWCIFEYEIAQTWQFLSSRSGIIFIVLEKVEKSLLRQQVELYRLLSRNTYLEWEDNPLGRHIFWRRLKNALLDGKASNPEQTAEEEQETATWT
Method in brief: (§1)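 BMDCs were pretreated 30 min with 25 μM compound, then stimulated with LPS 50 ng·mL−1 for the indicated times. Lysates (25 μg protein) were run on 10% SDS-PAGE and immunoblotted for phospho/total ERK, JNK, p38 and Akt, plus COX-2, IκBα and α-tubulin, with ECL detection. Representative of three experiments.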

[11] = biological target: T1, Toll-like receptor 4 (Mus musculus); test: Inhibition of LPS-induced TLR4 activation in C57BL/6 mouse BMDC assessed as reduction in JNK1 phosphorylation at 25 uM pretreated for 30 mins followed by LPS-challenge measured after 15 to 90 mins by Western blot analysis; format: cell-based; method in brief: as §1

## COc1ccc(-c2oc3cc(O)cc(O)c3c(=O)c2O)cc1O [TAMARIXETIN]
BMDC [1]
  Activity: Active
Mus musculus [2]
  Activity: Active
Mus musculus [3]
  Activity: Active
Mus musculus [4]
  Activity: 80%
BMDC [5]
  Activity: Non-Toxic
Mus musculus [6]
  Activity: Active
Mus musculus [7]
  Activity: Active
BMDC [8]
  inhibition: Active
BMDC [9]
  inhibition: Active
[10]
  inhibition: inactive
[11]
  inhibition: Active
